One data set concerns A549. The experiment in a line: Antiproliferative activity against human A549 cells after 72 hrs by CellTiter-Glo luminescent cell viability assay. It is filed as functional, cell-based. The following applies: A549, 72 h. The method, boiled down: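 Cells in exponential growth exposed to a range of inhibitor concentrations for 72 h. CellTiter-Glo reagent added, mixed 2 min to lyse cells, luminescence read 10 min later. IC50 derived from the concentration–response. Replicates n ≥ 2, mean shown.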

The target of a further data set is Histone deacetylase. Nature of the data set: Inhibition of human HDAC in HeLa cell nuclear extracts using KI-104 Fluor de Lys as substrate by fluorescence assay. The format is protein assay. In outline: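 HDAC activity from partially purified HeLa nuclear extracts, using a fluorogenic acetylated histone peptide (Fluor de Lys) as substrate. Replicates n ≥ 2, mean values reported.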

The subject of data set [1] is HCT-116. The experiment in a line: Cell cycle arrest in human HCT116 cells assessed as decrease in G2/M phase cells at 0.3 uM after 24 hrs by flow cytometry. The format is functional, cell-based. The method, boiled down: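 HCT-116 cells treated for 24 h at several concentrations. Harvested, fixed in 70% ethanol at -20 °C, RNase treated (1 mg/mL), stained with propidium iodide. DNA content measured by flow cytometry to give phase distribution, including the subG1 population.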

Data set [2] can be described thus: Plasma clearance in CD1 mouse at 5 mg/kg, iv and 15 mg/kg, po. It is filed as ADME, organism-based. The method, boiled down:
(§1)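 Single dose to male CD-1 mice, either iv at 5 mg/kg or oral at 15 mg/kg. Plasma pharmacokinetic parameters were calculated from these dosings.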

The nature of data set [3]: Volume of distribution at steady state in CD1 mouse at 5 mg/kg, iv and 15 mg/kg, po. The format is ADME, organism-based. The note with it: in vivo, read-out: Vdss. The method, boiled down:
as §1

A short description of data set [4]: Cmax in CD1 mouse at 15 mg/kg, po. It is filed as ADME, organism-based. Also noted: dose 15 mg/kg, route oral. The following applies: in vivo. The method, boiled down:
as §1

Data set [5] can be described thus: Oral bioavailability in CD1 mouse at 15 mg/kg. The following applies: in vivo. The format is ADME, organism-based. The method, boiled down: as §1
The species entered for data set [6] is Mus musculus. Nature of the data set: Hepatic blood flow in mouse. The format is ADME, organism-based, Liver.
The test system of data set [7] is Mus musculus. The experiment in a line: Toxicity in human HCT116 cells xenografted CD1 nude mouse assessed as signs of toxicity at 35 to 150 mg/kg, po administered for 5 days/week for 17 days. The following applies: in vivo. Details: dose 35-150 mg/kg, route oral. The format is organism-based, HCT-116.
Data set [8] relates to HCT-116. The experiment in a line: Antitumor activity against human HCT116 cells xenografted in CD1 nude mouse assessed as reduced tumor volume 150 mg/kg, po administered for 5 days/week for 17 days. The format is functional. In outline: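 Female CD-1 nude mice bearing subcutaneous flank HCT-116 tumours (5 × 10⁶ cells injected). Dosing began at about 100 mm³ tumour volume. Given orally at 35–150 mg/kg in water with 5% DMSO and 9.5% encapsin, 5 days/week for 17 days. Tumour volume tracked against vehicle controls. T/C = mean relative tumour volume treated / control.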

For data set [9], the system named is Mus musculus. Nature of the data set: Toxicity in human HCT116 cells xenografted CD1 nude mouse assessed as change in body weight at 35 to 150 mg/kg, po administered for 5 days/week for 17 days. It is filed as organism-based, HCT-116. Also noted: dose 35-150 mg/kg, route oral. The note with it: in vivo.
Data set [10] deals with Mus musculus. The experiment in a line: Increase of histone H4 cetylation in human HCT116 cells xenografted in CD1 mouse at 35 to 150 mg/kg, po administered for 5 days/week for 17 days by immunohistochemistry. The format is functional, organism-based. The note with it: HCT-116. In outline:
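Xenograft tumours from the oral efficacy study were collected 2 h after the last dose. They were formalin-fixed, paraffin-embedded, unmasked in TEG buffer pH 9, treated 5 min with 3% H2O2, and incubated overnight at 4 °C with anti-acetyl-histone H4. Staining was developed by HRP detection with hematoxylin counterstain. Positive cells and signal intensity were compared with vehicle.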

Another data set addresses Histone deacetylase 1 (Homo sapiens, UniProt Q13547). The experiment in a line: Inhibition of HDAC1 using carboxyfluorescein-labeled peptide as substrate after 17 hrs by fluorescence assay. In outline: (§2)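 Purified HDAC isoforms incubated with compound and 1 μM carboxyfluorescein-labelled peptide for 17 h at 25 °C. Reaction stopped with HEPES/0.08% SDS. Substrate and product separated electrophoretically and read by fluorescence. Run in duplicate. IC50 from 12-point curves by nonlinear regression.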

The next data set has as its target T1, Histone deacetylase 8 (Homo sapiens, UniProt Q9BY41).
T1 sequence (Q9BY41 whole entry): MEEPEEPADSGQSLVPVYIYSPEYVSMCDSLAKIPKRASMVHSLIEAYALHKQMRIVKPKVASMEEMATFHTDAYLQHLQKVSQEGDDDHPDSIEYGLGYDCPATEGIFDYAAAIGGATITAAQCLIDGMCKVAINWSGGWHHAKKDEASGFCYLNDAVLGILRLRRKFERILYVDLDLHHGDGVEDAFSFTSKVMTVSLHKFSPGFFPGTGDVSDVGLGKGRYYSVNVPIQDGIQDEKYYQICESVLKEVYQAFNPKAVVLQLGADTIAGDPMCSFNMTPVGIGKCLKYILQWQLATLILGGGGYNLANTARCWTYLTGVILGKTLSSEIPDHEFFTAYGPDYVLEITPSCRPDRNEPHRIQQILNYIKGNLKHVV
The experiment in a line: Inhibition of HDAC8 using carboxyfluorescein-labeled peptide as substrate after 17 hrs by fluorescence assay. In outline: as §2

The source made the active and inactive calls. The rule behind the calls is not given here.

This note sets out measurements from ChEMBL document CHEMBL1938288, “Discovery, synthesis, and pharmacological evaluation of spiropiperidine hydroxamic acid based derivatives as structurally novel histone deacetylase (HDAC) inhibitors” (J Med Chem, 2011).

Chain of Histone deacetylase 1 (Q13547 whole entry, canonical isoform): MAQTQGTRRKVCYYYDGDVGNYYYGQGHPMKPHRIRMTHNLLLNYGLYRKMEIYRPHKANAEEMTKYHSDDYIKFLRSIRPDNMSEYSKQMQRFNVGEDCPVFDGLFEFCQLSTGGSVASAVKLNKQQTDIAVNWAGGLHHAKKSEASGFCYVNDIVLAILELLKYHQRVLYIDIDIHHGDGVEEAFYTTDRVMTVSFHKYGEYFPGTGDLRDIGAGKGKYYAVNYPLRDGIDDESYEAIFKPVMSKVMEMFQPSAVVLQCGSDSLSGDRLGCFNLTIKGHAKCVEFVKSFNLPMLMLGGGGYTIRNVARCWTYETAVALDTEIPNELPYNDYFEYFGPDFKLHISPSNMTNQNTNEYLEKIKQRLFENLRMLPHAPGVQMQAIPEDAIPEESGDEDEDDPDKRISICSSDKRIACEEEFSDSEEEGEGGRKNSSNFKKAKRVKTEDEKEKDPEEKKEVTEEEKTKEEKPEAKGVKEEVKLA

In the case of `O=C(/C=C/c1ccc2c(c1)C(=O)CC1(CCN(Cc3ccccc3)CC1)O2)NO`, the IC50 is 773 nM with A549, 121 nM on Histone deacetylase, 93.8 nM against Histone deacetylase 1 and 1760 nM on Histone deacetylase 8. For the same molecule, the outcome with HCT-116 [1] and with Mus musculus [10] was Active. The same molecule had a clearance in data set [2] of 98 mL/min/kg. In [3], the Vd came out at 8.9 L/kg. In data set [4], the peak level (Cmax) was 823 nM. In [5], this molecule yielded a bioavailability of 31.5%. In the data set filed under Mus musculus [6], this molecule showed a QH of 90 mL/min/kg. The Activity result with Mus musculus [7] and with Mus musculus [9] was “Non-toxic” in each case. Moreover, the T/C with HCT-116 [8] is 0.3.
